# According to ChEMBL document CHEMBL4011622, “The Structure-Activity Relationship of a Tetrahydroisoquinoline Class of N-Methyl-d-Aspartate Receptor Modulators that Potentiates GluN2B-Containing N-Methyl-d-Aspartate Receptors” (J Med Chem, 2017):
# Target: Glutamate NMDA receptor; Grin1/Grin2b (Rattus norvegicus) (UniProt P35439+Q00960)
# Assay: Positive allosteric modulation of recombinant rat GluN1/GluN2B receptor expressed in xenopus laevis oocyte assessed as potentiation of glutamate and glycine-induced current response at 30 uM at holding potential -40mV by two electrode voltage clamp method relative to control
# Summary of the method: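 Two-electrode voltage clamp at -40 mV, 23°C, pH 7.4 Ba²⁺ recording solution, on Xenopus oocytes expressing rat NMDA receptors. Currents were evoked by 100 µM glutamate plus 30 µM glycine, with compound co-applied (DMSO 0.05–0.5% final). […] Each compound used at least 4 oocytes from at least 2 frogs.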
Compound,Activity,Emax
CCOc1ccc(OCC2c3ccc(OCC)cc3CCN2C(=O)c2cccc(F)c2)cc1 (configuration not stated),94%,–
CCOc1ccc(OCC2c3ccc(OC(C)C)cc3CCN2C(=O)c2cccc(C)c2)cc1 (configuration not stated),78%,–
CCOc1ccc(OCC2c3ccc(N4CCOCC4)cc3CCN2C(=O)c2cccc(Cl)c2)cc1 (configuration not stated),127%,–
CCOc1ccc(OCC2c3ccc(OC(C)C)cc3CCN2C(=O)c2ccccc2)cc1 (configuration not stated),88%,–
CCOc1ccc(OCC2c3ccc(OC(C)C)cc3CCN2C(=O)c2cccc(Br)c2)cc1 (configuration not stated),136%,137%
COc1ccc(OCC2c3ccc(N(C)C)cc3CCN2C(=O)c2cccc(Br)c2)cc1 (configuration not stated),99%,–
CCOc1ccc(OCC2c3ccc(OCC)cc3CCN2C(=O)c2cccc(Cl)c2)cc1 (configuration not stated),104%,–
COc1ccc(OCC2c3ccc(OC(C)C)cc3CCN2C(=O)c2ccc(OC)cc2)cc1 (configuration not stated),110%,–
CCOc1ccc(OCC2c3ccc(OC(C)C)cc3CCN2C(=O)c2cccc(OC)c2)cc1 (configuration not stated),89%,–
CC(C)Oc1ccc(OCC2c3ccc(OC(C)C)cc3CCN2C(=O)c2cccc(Cl)c2)cc1 (configuration not stated),159%,160%
CCOc1ccc(OCC2c3ccc(OC(C)C)cc3CCN2C(=O)c2cccc(F)c2)cc1 (configuration not stated),147%,152%
CCOc1ccc(OCC2c3ccc(OC(C)C)cc3CCN2C(=O)c2ccc(F)cc2)cc1 (configuration not stated),118%,–
CCOc1ccc(OCC2c3ccc(OC(C)C)cc3CCN2C(=O)c2ccccc2Cl)cc1 (configuration not stated),67%,–
CCOc1ccc(OCC2c3ccc(OC(C)C)cc3CCN2C(=O)c2cccc(-c3ccccc3)c2)cc1 (configuration not stated),112%,–
COc1ccc(OCC2c3ccc(OC(C)C)cc3CCN2C(=O)c2cccc(N)c2)cc1 (configuration not stated),106%,–
CCOc1ccc(OCC2c3ccc(OC(C)C)cc3CCN2C(=O)c2ccccc2F)cc1 (configuration not stated),61%,–
CC(C)Oc1ccc(OCC2c3ccc(OC(C)C)cc3CCN2C(=O)c2cccc(C(F)(F)F)c2)cc1 (configuration not stated),–,157%
CC(C)Oc1ccc(OCC2c3ccc(OC(C)C)cc3CCN2C(=O)c2cccc(F)c2)cc1 (configuration not stated),179%,185%
CCOc1ccc(OCC2c3ccc(OC(C)C)cc3CCN2C(=O)c2ccc(Cl)cc2)cc1 (configuration not stated),112%,–
COc1ccc(OCC2c3ccc(OC(C)C)cc3CCN2C(=O)c2cccc(O)c2)cc1 (configuration not stated),98%,–

# Target: Glutamate NMDA receptor; Grin1/Grin2c (Rattus norvegicus) (UniProt P35439+Q00961)
# Assay: Positive allosteric modulation of recombinant rat GluN1/GluN2C receptor expressed in xenopus laevis oocyte assessed as potentiation of glutamate and glycine-induced current response at 30 uM at holding potential -40mV by two electrode voltage clamp method relative to control
# Summary of the method: (§1)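 Two-electrode voltage clamp at -40 mV, 23°C, pH 7.4 Ba²⁺ recording solution, on Xenopus oocytes expressing rat NMDA receptors. Currents were evoked by 100 µM glutamate plus 30 µM glycine, with compound co-applied (DMSO 0.05–0.5% final). Each compound used at least 4 oocytes from at least 2 frogs.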
Compound,Activity,Emax
CCOc1ccc(OCC2c3ccc(OCC)cc3CCN2C(=O)c2cccc(F)c2)cc1 (configuration not stated),77%,–
CCOc1ccc(OCC2c3ccc(OC(C)C)cc3CCN2C(=O)c2cccc(C)c2)cc1 (configuration not stated),67%,–
CCOc1ccc(OCC2c3ccc(N4CCOCC4)cc3CCN2C(=O)c2cccc(Cl)c2)cc1 (configuration not stated),133%,–
CCOc1ccc(OCC2c3ccc(OC(C)C)cc3CCN2C(=O)c2ccccc2)cc1 (configuration not stated),83%,–
CCOc1ccc(OCC2c3ccc(OC(C)C)cc3CCN2C(=O)c2cccc(Br)c2)cc1 (configuration not stated),133%,135%
COc1ccc(OCC2c3ccc(N(C)C)cc3CCN2C(=O)c2cccc(Br)c2)cc1 (configuration not stated),285%,293%
CCOc1ccc(OCC2c3ccc(OCC)cc3CCN2C(=O)c2cccc(Cl)c2)cc1 (configuration not stated),91%,–
COc1ccc(OCC2c3ccc(OC(C)C)cc3CCN2C(=O)c2ccc(OC)cc2)cc1 (configuration not stated),138%,–
CCOc1ccc(OCC2c3ccc(OC(C)C)cc3CCN2C(=O)c2cccc(OC)c2)cc1 (configuration not stated),65%,–
CC(C)Oc1ccc(OCC2c3ccc(OC(C)C)cc3CCN2C(=O)c2cccc(Cl)c2)cc1 (configuration not stated),134%,138%
CCOc1ccc(OCC2c3ccc(OC(C)C)cc3CCN2C(=O)c2cccc(F)c2)cc1 (configuration not stated),104%,–
CCOc1ccc(OCC2c3ccc(OC(C)C)cc3CCN2C(=O)c2ccc(F)cc2)cc1 (configuration not stated),107%,–
CCOc1ccc(OCC2c3ccc(OC(C)C)cc3CCN2C(=O)c2ccccc2Cl)cc1 (configuration not stated),93%,–
CCOc1ccc(OCC2c3ccc(OC(C)C)cc3CCN2C(=O)c2cccc(-c3ccccc3)c2)cc1 (configuration not stated),92%,–
COc1ccc(OCC2c3ccc(OC(C)C)cc3CCN2C(=O)c2cccc(N)c2)cc1 (configuration not stated),105%,–
CCOc1ccc(OCC2c3ccc(OC(C)C)cc3CCN2C(=O)c2ccccc2F)cc1 (configuration not stated),68%,–
CC(C)Oc1ccc(OCC2c3ccc(OC(C)C)cc3CCN2C(=O)c2cccc(C(F)(F)F)c2)cc1 (configuration not stated),–,132%
CC(C)Oc1ccc(OCC2c3ccc(OC(C)C)cc3CCN2C(=O)c2cccc(F)c2)cc1 (configuration not stated),133%,135%
CCOc1ccc(OCC2c3ccc(OC(C)C)cc3CCN2C(=O)c2ccc(Cl)cc2)cc1 (configuration not stated),101%,–
COc1ccc(OCC2c3ccc(OC(C)C)cc3CCN2C(=O)c2cccc(O)c2)cc1 (configuration not stated),117%,–

# Target: Ionotropic glutamate receptor NMDA 1/2D (Rattus norvegicus) (UniProt P35439+Q62645)
# Assay: Positive allosteric modulation of recombinant rat GluN1/GluN2D receptor expressed in xenopus laevis oocyte assessed as potentiation of glutamate and glycine-induced current response at 30 uM at holding potential -40mV by two electrode voltage clamp method relative to control
# Summary of the method: as §1
Compound,Activity,Emax
CCOc1ccc(OCC2c3ccc(OCC)cc3CCN2C(=O)c2cccc(F)c2)cc1 (configuration not stated),67%,–
CCOc1ccc(OCC2c3ccc(OC(C)C)cc3CCN2C(=O)c2cccc(C)c2)cc1 (configuration not stated),43%,–
CCOc1ccc(OCC2c3ccc(N4CCOCC4)cc3CCN2C(=O)c2cccc(Cl)c2)cc1 (configuration not stated),104%,–
CCOc1ccc(OCC2c3ccc(OC(C)C)cc3CCN2C(=O)c2ccccc2)cc1 (configuration not stated),69%,–
CCOc1ccc(OCC2c3ccc(OC(C)C)cc3CCN2C(=O)c2cccc(Br)c2)cc1 (configuration not stated),98%,–
COc1ccc(OCC2c3ccc(N(C)C)cc3CCN2C(=O)c2cccc(Br)c2)cc1 (configuration not stated),307%,327%
CCOc1ccc(OCC2c3ccc(OCC)cc3CCN2C(=O)c2cccc(Cl)c2)cc1 (configuration not stated),75%,–
COc1ccc(OCC2c3ccc(OC(C)C)cc3CCN2C(=O)c2ccc(OC)cc2)cc1 (configuration not stated),114%,–
CCOc1ccc(OCC2c3ccc(OC(C)C)cc3CCN2C(=O)c2cccc(OC)c2)cc1 (configuration not stated),44%,–
CC(C)Oc1ccc(OCC2c3ccc(OC(C)C)cc3CCN2C(=O)c2cccc(Cl)c2)cc1 (configuration not stated),111%,–
CCOc1ccc(OCC2c3ccc(OC(C)C)cc3CCN2C(=O)c2cccc(F)c2)cc1 (configuration not stated),91%,–
CCOc1ccc(OCC2c3ccc(OC(C)C)cc3CCN2C(=O)c2ccc(F)cc2)cc1 (configuration not stated),90%,–
CCOc1ccc(OCC2c3ccc(OC(C)C)cc3CCN2C(=O)c2ccccc2Cl)cc1 (configuration not stated),79%,–
CCOc1ccc(OCC2c3ccc(OC(C)C)cc3CCN2C(=O)c2cccc(-c3ccccc3)c2)cc1 (configuration not stated),92%,–
COc1ccc(OCC2c3ccc(OC(C)C)cc3CCN2C(=O)c2cccc(N)c2)cc1 (configuration not stated),107%,–
CCOc1ccc(OCC2c3ccc(OC(C)C)cc3CCN2C(=O)c2ccccc2F)cc1 (configuration not stated),55%,–
CC(C)Oc1ccc(OCC2c3ccc(OC(C)C)cc3CCN2C(=O)c2cccc(F)c2)cc1 (configuration not stated),103%,–
CCOc1ccc(OCC2c3ccc(OC(C)C)cc3CCN2C(=O)c2ccc(Cl)cc2)cc1 (configuration not stated),88%,–
COc1ccc(OCC2c3ccc(OC(C)C)cc3CCN2C(=O)c2cccc(O)c2)cc1 (configuration not stated),105%,–

# Target: Glutamate NMDA receptor; Grin1/Grin2b (Rattus norvegicus, UniProt P35439+Q00960)
# Assay: Positive allosteric modulation of recombinant rat GluN1/GluN2B receptor expressed in xenopus laevis oocyte assessed as potentiation of glutamate and glycine-induced current response at holding potential -40mV by two electrode voltage clamp method
# Summary of the method: as §1
row,Compound,EC50
1,CCOc1ccc(OCC2c3ccc(OC(C)C)cc3CCN2C(=O)c2cccc(Br)c2)cc1 (configuration not stated),3400 nM
2,CC(C)Oc1ccc(OCC2c3ccc(OC(C)C)cc3CCN2C(=O)c2cccc(Cl)c2)cc1 (configuration not stated),3800 nM
3,CCOc1ccc(OCC2c3ccc(OC(C)C)cc3CCN2C(=O)c2cccc(F)c2)cc1 (configuration not stated),7200 nM
4,CCOc1ccc(OCC2c3ccc(OC(C)C)cc3CCN2C(=O)c2cccc(C(F)(F)F)c2)cc1 (configuration not stated),2400 nM
5,CC(C)Oc1ccc(OCC2c3ccc(OC(C)C)cc3CCN2C(=O)c2cccc(C(F)(F)F)c2)cc1 (configuration not stated),1500 nM
6,COc1ccc(OCC2c3ccc(OC(C)C)cc3CCN2C(=O)c2cccc(F)c2)cc1 (configuration not stated),36000 nM
7,CC(C)Oc1ccc(OCC2c3ccc(OC(C)C)cc3CCN2C(=O)c2cccc(F)c2)cc1 (configuration not stated),7100 nM

# Target: Glutamate NMDA receptor; Grin1/Grin2c (Rattus norvegicus, UniProt P35439+Q00961)
# Assay: Positive allosteric modulation of recombinant rat GluN1/GluN2C receptor expressed in xenopus laevis oocyte assessed as potentiation of glutamate and glycine-induced current response at holding potential -40mV by two electrode voltage clamp method
# Summary of the method: as §1
row,Compound,EC50
1,CCOc1ccc(OCC2c3ccc(OC(C)C)cc3CCN2C(=O)c2cccc(Br)c2)cc1 (configuration not stated),1800 nM
2,COc1ccc(OCC2c3ccc(N(C)C)cc3CCN2C(=O)c2cccc(Br)c2)cc1 (configuration not stated),2400 nM
3,CC(C)Oc1ccc(OCC2c3ccc(OC(C)C)cc3CCN2C(=O)c2cccc(Cl)c2)cc1 (configuration not stated),1700 nM
4,CCOc1ccc(OCC2c3ccc(OC(C)C)cc3CCN2C(=O)c2cccc(C(F)(F)F)c2)cc1 (configuration not stated),1300 nM
5,CC(C)Oc1ccc(OCC2c3ccc(OC(C)C)cc3CCN2C(=O)c2cccc(C(F)(F)F)c2)cc1 (configuration not stated),920 nM
6,CC(C)Oc1ccc(OCC2c3ccc(OC(C)C)cc3CCN2C(=O)c2cccc(F)c2)cc1 (configuration not stated),2700 nM

# Target: Ionotropic glutamate receptor NMDA 1/2D (Rattus norvegicus, UniProt P35439+Q62645)
# Assay: Positive allosteric modulation of recombinant rat GluN1/GluN2D receptor expressed in xenopus laevis oocyte assessed as potentiation of glutamate and glycine-induced current response at holding potential -40mV by two electrode voltage clamp method
# Summary of the method: as §1
row,Compound,EC50
1,COc1ccc(OCC2c3ccc(N(C)C)cc3CCN2C(=O)c2cccc(Br)c2)cc1 (configuration not stated),3800 nM
